Drawing on ChEMBL document CHEMBL1148894, “Triterpene saponins from the roots of Clematis chinensis” (J Nat Prod, 2004), this text covers IC50, CC50 and Activity for three compounds.

The structures appear in SMILES notation. The source made the active and inactive calls. The calls are words filed in the database; no cut-off is given here.

Experiment [1] has as its system HL-60. In words: Cytotoxicity against human HL60 cells after 72 hrs by MTT assay. The following applies: HL-60, 72 h. The experiment is classed as functional, cell-based. The procedure, abridged: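 HL-60 cells (JCRB 0085) grown in RPMI 1640 with heat-inactivated 10% FBS, L-glutamine, penicillin and streptomycin. Seeded at 4 × 10^4 cells/mL, preincubated 24 h at 37 °C in 5% CO2. Samples added in EtOH-H2O (1:1) to final 0.1-50 µg/mL, with vehicle controls, then incubated 72 h. MTT added for 4 h, formazan dissolved in DMSO, A550 read. Done in triplicate; IC50 is the 50% drop in viable cells.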

Experiment [2] can be described thus: Cytotoxicity against human BSY1 cells. The following applies: BSY-1, read-out: LC50 (the source's name). It is filed as functional.
A further experiment has as its system U-251. The experiment in a line: Cytotoxicity against human U251 cells. The experiment is classed as functional. The following applies: read-out: LC50 (the source's name).
A further experiment concerns SF-295. The experiment in a line: Cytotoxicity against human SF295 cells. The experiment is classed as functional. The following applies: read-out: LC50 (the source's name).
Another experiment concerns PC-3. The experiment in a line: Cytotoxicity against human PC3 cells. It is filed as functional. Particulars: read-out: LC50 (the source's name).
The next experiment has as its system NCI-H460. In words: Cytotoxicity against human NCI-H460 cells. Particulars: read-out: LC50 (the source's name). It is filed as functional.
A further experiment concerns OVCAR-3. The experiment in a line: Cytotoxicity against human OVCAR-3 cells. The experiment is classed as functional. Particulars: read-out: LC50 (the source's name).
Another experiment relates to OVCAR-8. The experiment in a line: Cytotoxicity against human OVCAR8 cells. The experiment is classed as functional. Particulars: read-out: LC50 (the source's name).
In a further experiment the test system is MKN-28. The experiment in a line: Cytotoxicity against human MKN28 cells. The experiment is classed as functional. The following applies: read-out: LC50 (the source's name).
Experiment [3] has as its system HL-60. The experiment in a line: Cytotoxicity against human HL60 cells at 20 uM after 72 hrs by MTT assay. It is filed as functional, cell-based.

In the case of `C[C@@H]1O[C@@H](O[C@H]2[C@H](O[C@H]3CC[C@]4(C)[C@H]5CC=C6[C@@H]7CC(C)(C)CC[C@]7(C(=O)O)CC[C@@]6(C)[C@]5(C)CC[C@H]4C3(C)C)OC[C@H](O)[C@@H]2O)[C@H](O)[C@H](O[C@@H]2OC[C@@H](O)[C@@H](O)[C@H]2O)[C@H]1O`, the midpoint of inhibition with HL-60 [1], the IC50, lay at 2.3 µM.

Take `C[C@@H]1O[C@@H](OC[C@H]2O[C@@H](O[C@H]3[C@H](O)[C@@H](O)[C@H](O[C@@H]4CO[C@@H](O[C@@H]5[C@@H](O)[C@H](C)O[C@@H](O[C@H]6[C@H](O[C@H]7CC[C@]8(C)[C@H]9CC=C%10[C@@H]%11CC(C)(C)CC[C@]%11(C(=O)O)CC[C@@]%10(C)[C@]9(C)CC[C@H]8C7(C)C)OC[C@H](O)[C@@H]6O)[C@@H]5O)[C@H](O)[C@@H]4O)O[C@@H]3CO)[C@H](O)[C@@H](O)[C@@H]2O)[C@H](O)[C@H](O)[C@H]1O`: half-maximal inhibition in the experiment with HL-60 [1] (IC50) was put at 2.8 µM. In addition, the CC50 came to 5.9 µM in experiment [2]; 6.3 µM in the experiment on U-251; 6 µM with SF-295; 6 µM in the experiment on PC-3; 40 µM in the experiment with NCI-H460; 47 µM in the experiment on OVCAR-3. Moreover, the CC50 stood at 71 µM with OVCAR-8 and 30 µM with MKN-28.

For `C[C@@H]1O[C@@H](OC[C@H]2O[C@@H](O[C@H]3[C@H](O)[C@@H](O)[C@H](O[C@@H]4CO[C@@H](O[C@@H]5[C@@H](O)[C@H](C)O[C@@H](O[C@H]6[C@H](O[C@H]7CC[C@]8(C)[C@H]9CC=C%10[C@@H]%11CC(C)(C)CC[C@]%11(C(=O)O[C@@H]%11O[C@H](CO[C@@H]%12O[C@H](CO)[C@@H](O[C@@H]%13O[C@@H](C)[C@H](O)[C@@H](O)[C@H]%13O)[C@H](O)[C@H]%12O)[C@@H](O)[C@H](O)[C@H]%11O)CC[C@@]%10(C)[C@]9(C)CC[C@H]8C7(C)C)OC[C@H](O)[C@@H]6O)[C@@H]5O)[C@H](O)[C@@H]4O)O[C@@H]3CO)[C@H](O)[C@@H](O)[C@@H]2O)[C@H](O)[C@H](O)[C@H]1O`, the outcome in the experiment with HL-60 [3] was inactive.

By IC50 is commonly meant the midpoint of a concentration-inhibition curve. A high value points to lower potency.
